Active and inactive are the calls of the source. The rule behind the calls is not given here.
Key:
[1] = Tmax in Sprague-Dawley rat at 5 mg/kg,po measured up to 24 hrs by LC-MS/MS analysis; format: ADME, organism-based; conditions: in vivo
Homo sapiens = organism: Homo sapiens; experiment: Antiplatelet activity in human platelet-rich plasma assessed as inhibition of ADP-induced platelet aggregation by aggregometry; format: functional
In short: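 Human PRP from healthy donors free of aspirin/NSAIDs for at least two weeks, drawn into ACD; PRP spun at 300 g for 10 min, PPP at 2000 g. Compound in 0.5% DMSO preincubated 2 min at 37 °C with stirring (900 rpm). Aggregation induced by 10 μM ADP (final) and followed optically for 5 min.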

[2] = AUC (0 to infinity) in Sprague-Dawley rat at 5 mg/kg,po measured up to 24 hrs by LC-MS/MS analysis; format: ADME, organism-based; design: time < 24 hrs, dose 5 mg/kg, route po; conditions: in vivo
Cytochrome P450 3A4 [3] = biological target: T1, Cytochrome P450 3A4 (Homo sapiens, UniProt P08684); experiment: Inhibition of CYP3A4 in human liver microsomes using testosterone as substrate preincubated for 10 mins followed by NADPH addition and measured after 15 mins by LC-MS/MS analysis
T1 sequence (P08684 whole entry): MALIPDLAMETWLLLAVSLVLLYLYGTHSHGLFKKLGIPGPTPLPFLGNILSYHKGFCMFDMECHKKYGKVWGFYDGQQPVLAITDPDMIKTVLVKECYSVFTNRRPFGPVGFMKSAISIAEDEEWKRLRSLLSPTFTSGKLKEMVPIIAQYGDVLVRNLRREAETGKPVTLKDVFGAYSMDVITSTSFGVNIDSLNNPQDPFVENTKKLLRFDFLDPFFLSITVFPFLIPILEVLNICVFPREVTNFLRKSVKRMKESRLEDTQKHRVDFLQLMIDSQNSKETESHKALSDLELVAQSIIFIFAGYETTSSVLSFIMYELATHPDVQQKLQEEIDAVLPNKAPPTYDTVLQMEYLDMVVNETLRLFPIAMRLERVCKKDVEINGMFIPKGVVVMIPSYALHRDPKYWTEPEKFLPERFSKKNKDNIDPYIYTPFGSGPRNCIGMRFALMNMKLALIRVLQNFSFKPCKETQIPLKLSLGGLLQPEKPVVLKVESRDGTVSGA

Cytochrome P450 3A4 [4] = biological target: T1, Cytochrome P450 3A4; experiment: Inhibition of CYP3A4 in human liver microsomes using Midazolam as substrate preincubated for 10 mins followed by NADPH addition and measured after 15 mins by LC-MS/MS analysis
[5] = Cmax in Sprague-Dawley rat at 5 mg/kg,po measured up to 24 hrs by LC-MS/MS analysis; format: ADME, organism-based; design: time < 24 hrs, dose 5 mg/kg, route po; conditions: in vivo
[6] = Metabolic stability in human liver microsomes assessed as intrinsic clearance at 0.1 µM measured up to 60 mins in presence of NADPH regeneration system by LC-MS/MS analysis; conditions: 1 h
Cytochrome P450 1A2 = biological target: T2, Cytochrome P450 1A2 (Homo sapiens, UniProt P05177); experiment: Inhibition of CYP1A2 in human liver microsomes using phenacetin as substrate preincubated for 10 mins followed by NADPH addition and measured after 15 mins by LC-MS/MS analysis
T2 sequence (P05177 whole entry): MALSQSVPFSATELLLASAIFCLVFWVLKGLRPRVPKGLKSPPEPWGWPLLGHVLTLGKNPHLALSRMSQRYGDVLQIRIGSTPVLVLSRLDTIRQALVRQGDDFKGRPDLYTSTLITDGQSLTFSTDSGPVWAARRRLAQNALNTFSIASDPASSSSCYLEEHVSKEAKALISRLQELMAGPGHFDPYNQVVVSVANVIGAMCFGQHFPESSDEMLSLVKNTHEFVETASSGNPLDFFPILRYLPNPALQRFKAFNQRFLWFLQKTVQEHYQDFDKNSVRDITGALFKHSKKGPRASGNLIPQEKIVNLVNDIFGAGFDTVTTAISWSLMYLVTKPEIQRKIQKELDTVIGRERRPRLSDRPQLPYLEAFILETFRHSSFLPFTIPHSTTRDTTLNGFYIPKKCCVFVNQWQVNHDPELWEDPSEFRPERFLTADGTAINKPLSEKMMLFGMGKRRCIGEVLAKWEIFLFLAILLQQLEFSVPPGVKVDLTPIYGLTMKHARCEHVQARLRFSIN

[7] = Metabolic stability in rat liver microsomes assessed as intrinsic clearance at 0.1 µM measured up to 60 mins in presence of NADPH regeneration system by LC-MS/MS analysis; conditions: 1 h
Cytochrome P450 2C19 = Cytochrome P450 2C19 (Homo sapiens, UniProt P33261); experiment: Inhibition of CYP2C19 in human liver microsomes using S-mephenytoin as substrate preincubated for 10 mins followed by NADPH addition and measured after 15 mins by LC-MS/MS analysis
Sequence of Cytochrome P450 2C19 (P33261 whole entry): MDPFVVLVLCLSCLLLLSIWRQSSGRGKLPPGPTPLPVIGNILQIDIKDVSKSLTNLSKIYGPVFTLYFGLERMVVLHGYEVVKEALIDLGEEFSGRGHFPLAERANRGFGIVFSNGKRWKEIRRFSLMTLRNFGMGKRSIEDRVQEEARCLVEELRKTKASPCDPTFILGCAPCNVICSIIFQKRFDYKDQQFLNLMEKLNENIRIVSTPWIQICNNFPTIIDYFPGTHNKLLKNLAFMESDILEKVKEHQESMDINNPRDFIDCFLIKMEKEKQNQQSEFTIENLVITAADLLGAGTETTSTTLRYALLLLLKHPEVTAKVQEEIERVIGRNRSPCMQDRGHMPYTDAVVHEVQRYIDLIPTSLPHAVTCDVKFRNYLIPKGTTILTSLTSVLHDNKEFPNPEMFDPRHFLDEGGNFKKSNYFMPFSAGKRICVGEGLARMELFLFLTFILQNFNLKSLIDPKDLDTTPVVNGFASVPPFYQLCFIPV

[8] = Metabolic stability in dog liver microsomes assessed as half life at […] measured up to 60 mins in presence of NADPH regeneration system by LC-MS/MS analysis; format: ADME, Canis lupus familiaris, Microsome
[9] = Metabolic stability in human liver microsomes assessed as half life at […] measured up to 60 mins in presence of NADPH regeneration system by LC-MS/MS analysis; format: ADME, Microsome
[10] = MRT in Sprague-Dawley rat at 5 mg/kg,po measured up to 24 hrs by LC-MS/MS analysis; format: ADME, organism-based; conditions: in vivo
Cytochrome P450 2C9 = Cytochrome P450 2C9 (Homo sapiens, UniProt P11712); experiment: Inhibition of CYP2C9 in human liver microsomes using tolbutamide as substrate preincubated for 10 mins followed by NADPH addition and measured after 15 mins by LC-MS/MS analysis
Sequence of Cytochrome P450 2C9 (P11712 whole entry): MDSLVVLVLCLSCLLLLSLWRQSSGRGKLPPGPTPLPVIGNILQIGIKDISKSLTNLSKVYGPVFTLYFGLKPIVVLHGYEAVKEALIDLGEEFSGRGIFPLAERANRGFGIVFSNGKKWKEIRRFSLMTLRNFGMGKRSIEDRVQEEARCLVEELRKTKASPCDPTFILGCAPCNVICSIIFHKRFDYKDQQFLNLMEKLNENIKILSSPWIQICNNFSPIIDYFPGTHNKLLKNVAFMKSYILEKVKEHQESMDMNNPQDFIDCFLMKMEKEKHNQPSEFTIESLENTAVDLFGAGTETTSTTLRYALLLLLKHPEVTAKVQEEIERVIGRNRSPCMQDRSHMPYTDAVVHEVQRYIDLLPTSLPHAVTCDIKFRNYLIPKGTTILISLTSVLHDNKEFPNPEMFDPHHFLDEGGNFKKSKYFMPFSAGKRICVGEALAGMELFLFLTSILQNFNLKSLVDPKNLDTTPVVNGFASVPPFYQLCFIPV

[11] = Metabolic stability in dog liver microsomes assessed as intrinsic clearance at 0.1 µM measured up to 60 mins in presence of NADPH regeneration system by LC-MS/MS analysis; conditions: 1 h
[12] = Half life in Sprague-Dawley rat at 5 mg/kg,po measured up to 24 hrs by LC-MS/MS analysis; format: ADME, organism-based; conditions: in vivo
[13] = Metabolic stability in rat liver microsomes assessed as half life at […] measured up to 60 mins in presence of NADPH regeneration system by LC-MS/MS analysis; format: ADME, Microsome
Cytochrome P450 2D6 = Cytochrome P450 2D6 (Homo sapiens, UniProt P10635); experiment: Inhibition of CYP2D6 in human liver microsomes using dextromethorphan as substrate preincubated for 10 mins followed by NADPH addition and measured after 15 mins by LC-MS/MS analysis
Sequence of Cytochrome P450 2D6 (P10635 whole entry): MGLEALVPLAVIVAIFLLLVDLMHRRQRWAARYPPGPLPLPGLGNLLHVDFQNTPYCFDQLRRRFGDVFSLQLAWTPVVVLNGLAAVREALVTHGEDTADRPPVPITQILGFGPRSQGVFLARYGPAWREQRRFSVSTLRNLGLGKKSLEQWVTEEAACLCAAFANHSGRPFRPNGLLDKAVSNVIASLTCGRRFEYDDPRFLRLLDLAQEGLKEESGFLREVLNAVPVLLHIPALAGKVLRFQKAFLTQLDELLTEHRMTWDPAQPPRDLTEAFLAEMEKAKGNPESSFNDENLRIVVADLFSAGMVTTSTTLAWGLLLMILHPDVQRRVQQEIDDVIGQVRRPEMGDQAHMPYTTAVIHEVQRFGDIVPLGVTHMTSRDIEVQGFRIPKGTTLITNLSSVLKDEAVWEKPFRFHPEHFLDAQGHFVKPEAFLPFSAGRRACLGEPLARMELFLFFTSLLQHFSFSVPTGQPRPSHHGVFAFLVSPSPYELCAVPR

Rattus norvegicus = experiment: Antithrombotic activity in anesthetized Wistar rat model of FeCL3-induced carotid artery thrombosis assessed as reduction in thrombus weight at 10 mg/kg, po administered as single dose measured at 1.5 hrs post dose; format: functional, organism-based
In short: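 Compounds in 0.5% CMC-Na given to Wistar rats as a single oral gavage dose (10 mL/kg). Rats anesthetized with 2% pentobarbital i.p. at 50 mg/kg and kept on a heating pad. At 1.5 h post-dose, filter paper soaked in 20% FeCl3 applied to the isolated left carotid artery for 10 min; thrombus weight recorded. Mean ± SEM, n = 10.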

SMILES: N#Cc1cc2c(nc1N1CCC(C(=O)NS(=O)(=O)c3ccc(Cl)s3)CC1)COC2=O
- Tmax [1]: 0.25 h
- IC50 (Homo sapiens): 4.47 µM
- AUC(0-inf) [2]: 417 ng·h/mL
- IC50 (Cytochrome P450 3A4 [3]): > 50 µM
- IC50 (Cytochrome P450 3A4 [4]): > 50 µM
- Cmax [5]: 225 ng/mL
- intrinsic clearance [6]: 26.6 mL/min/g
- IC50 (Cytochrome P450 1A2): > 50 µM
- intrinsic clearance [7]: 13.8 mL/min/g
- IC50 (Cytochrome P450 2C19): 28.5 µM
- half-life [8]: 2.85 h
- half-life [9]: 1.32 h
- MRT [10]: 2.31 h
- IC50 (Cytochrome P450 2C9): > 50 µM
- intrinsic clearance [11]: 12.3 mL/min/g
- half-life [12]: 2.4 h
- half-life [13]: 2.53 h
- IC50 (Cytochrome P450 2D6): > 50 µM

SMILES: N#Cc1cc2c(nc1N1CCC(F)(C(=O)NS(=O)(=O)Cc3ccccc3)CC1)COC2=O
- Tmax [1]: 0.25 h
- IC50 (Homo sapiens): 1.21 µM
- AUC(0-inf) [2]: 291 ng·h/mL
- Cmax [5]: 149 ng/mL
- MRT [10]: 3.83 h
- half-life [12]: 2.52 h

SMILES: CC(c1ccccc1)S(=O)(=O)NC(=O)C1(F)CCN(c2nc3c(cc2C#N)C(=O)OC3)CC1 (stereo unspecified)
- IC50 (Homo sapiens): 9.95 µM

SMILES: N#Cc1cc2c(nc1N1CCC(C(=O)NS(=O)(=O)Cc3cc(Cl)cc(Cl)c3)CC1)COC2=O
- IC50 (Homo sapiens): 30.5 µM

SMILES: Cc1ccc(CS(=O)(=O)NC(=O)C2(F)CCN(c3nc4c(cc3C#N)C(=O)OC4)CC2)cc1
- IC50 (Homo sapiens): 32.8 µM

SMILES: N#Cc1cc2c(nc1N1CCC(C(=O)NS(=O)(=O)C3(c4ccccc4)CC3)CC1)COC2=O
- IC50 (Homo sapiens): 4.1 µM

SMILES: N#Cc1cc2c(nc1N1CC(C(=O)NS(=O)(=O)Cc3ccccc3)C1)COC2=O
- IC50 (Homo sapiens): > 300 µM

SMILES: N#Cc1cc2c(nc1N1CCC(C(=O)NS(=O)(=O)Cc3ccccc3)CC1)CCOC2=O
- IC50 (Homo sapiens): > 300 µM

SMILES: CC1OC(=O)c2cc(C#N)c(N3CC(C(=O)NS(=O)(=O)Cc4ccccc4)C3)nc21 (stereo unspecified)
- IC50 (Homo sapiens): > 300 µM

SMILES: N#Cc1cc2c(nc1N1CC(C(=O)NS(=O)(=O)c3ccc(Cl)s3)C1)COC2=O
- IC50 (Homo sapiens): 193 µM

SMILES: N#Cc1cc2c(nc1N1CCC(C(=O)NS(=O)(=O)Cc3ccccc3)CC1)COC2=O
- Tmax [1]: 0.25 h
- IC50 (Homo sapiens): 2.35 µM
- AUC(0-inf) [2]: 384 ng·h/mL
- Cmax [5]: 271 ng/mL
- intrinsic clearance [6]: 25.8 mL/min/g
- intrinsic clearance [7]: 14.5 mL/min/g
- half-life [8]: 1.93 h
- half-life [9]: 1.35 h
- Activity (Rattus norvegicus): Active
- MRT [10]: 1.91 h
- intrinsic clearance [11]: 18.2 mL/min/g
- half-life [12]: 1.7 h
- half-life [13]: 2.42 h

SMILES: CC1(C(=O)NS(=O)(=O)c2ccc(Cl)s2)CCN(c2nc3c(cc2C#N)C(=O)OC3)CC1
- Tmax [1]: 0.25 h
- IC50 (Homo sapiens): 1.64 µM
- AUC(0-inf) [2]: 1060 ng·h/mL
- IC50 (Cytochrome P450 3A4 [3]): > 50 µM
- IC50 (Cytochrome P450 3A4 [4]): > 50 µM
- Cmax [5]: 479 ng/mL
- intrinsic clearance [6]: 10.3 mL/min/g
- IC50 (Cytochrome P450 1A2): > 50 µM
- intrinsic clearance [7]: 27.6 mL/min/g
- IC50 (Cytochrome P450 2C19): 7.75 µM
- half-life [8]: 3.34 h
- half-life [9]: 3.4 h
- Activity (Rattus norvegicus): Active
- MRT [10]: 1.98 h
- IC50 (Cytochrome P450 2C9): > 50 µM
- intrinsic clearance [11]: 10.5 mL/min/g
- half-life [12]: 1.26 h
- half-life [13]: 1.27 h
- IC50 (Cytochrome P450 2D6): > 50 µM

SMILES: CC1(C(=O)NS(=O)(=O)Cc2ccccc2)CCN(c2nc3c(cc2C#N)C(=O)OC3)CC1
- IC50 (Homo sapiens): 6.68 µM

SMILES: N#Cc1cc2c(nc1N1CCC(C(=O)NS(=O)(=O)Cc3ccc(F)cc3F)CC1)COC2=O
- IC50 (Homo sapiens): 5.2 µM

SMILES: N#Cc1cc2c(nc1N1CCC(C(=O)NS(=O)(=O)Cc3ccccc3)C1)COC2=O (stereo unspecified)
- IC50 (Homo sapiens): > 300 µM

SMILES: CC1(C(=O)NS(=O)(=O)Cc2ccc(Cl)cc2)CCN(c2nc3c(cc2C#N)C(=O)OC3)CC1
- Tmax [1]: 0.25 h
- IC50 (Homo sapiens): 3.01 µM
- AUC(0-inf) [2]: 1350 ng·h/mL
- Cmax [5]: 877 ng/mL
- MRT [10]: 2.58 h
- half-life [12]: 1.9 h

SMILES: CN1Cc2nc(N3CCC(C(=O)NS(=O)(=O)Cc4ccccc4)CC3)c(C#N)cc2C1=O
- IC50 (Homo sapiens): > 300 µM

SMILES: N#Cc1cc2c(nc1N1CCC(C(=O)NS(=O)(=O)Cc3ccc(C(F)(F)F)cc3)CC1)COC2=O
- IC50 (Homo sapiens): 15.9 µM

SMILES: N#Cc1ccc(CS(=O)(=O)NC(=O)C2CCN(c3nc4c(cc3C#N)C(=O)OC4)CC2)cc1
- IC50 (Homo sapiens): 8.9 µM
